From ChEMBL document CHEMBL4007486, “Prospective Evaluation of Free Energy Calculations for the Prioritization of Cathepsin L Inhibitors” (J Med Chem, 2017)
pKi: −log10 of the molar value.

Key:
[1] = Lipophilicity, logD of the compound; type: physicochemical; settings: octanol/water
[2] = target: T1, Procathepsin L (Homo sapiens, UniProt P07711); test: Inhibition of human Cathepsin L by fluorescence assay based Cheng-Prusoff equation analysis
How it was run: (§1)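 Fluorescence-based enzymatic assay against human cathepsin L, run as previously described. IC50 was measured, and Ki was then calculated from it with the Cheng-Prusoff equation.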

[3] = target: T1, Procathepsin L; test: Inhibition of human Cathepsin L; how it was run: as §1

T1 sequence (P07711 whole entry): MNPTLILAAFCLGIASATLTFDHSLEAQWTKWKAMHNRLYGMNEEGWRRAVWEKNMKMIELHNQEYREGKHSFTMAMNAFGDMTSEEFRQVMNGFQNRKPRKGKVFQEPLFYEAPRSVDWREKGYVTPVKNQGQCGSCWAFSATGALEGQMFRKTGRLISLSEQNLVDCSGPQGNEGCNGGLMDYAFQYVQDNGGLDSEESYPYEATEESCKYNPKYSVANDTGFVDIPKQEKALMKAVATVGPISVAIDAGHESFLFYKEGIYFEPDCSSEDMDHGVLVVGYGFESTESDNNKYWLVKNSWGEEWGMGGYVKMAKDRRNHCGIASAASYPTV

SMILES	logD [1]	pKi [2]	pKi [3]
N#Cc1ncc(F)c(N(CCC2CCOCC2)Cc2ccc3c(c2)OCO3)n1	3.46	5.55	
N#Cc1ncc(F)c(N(Cc2ccc3c(c2)OCO3)c2ccc(OCC(F)(F)F)cc2)n1		< 5.29	
CC1(N(Cc2ccc3c(c2)OCO3)c2nc(C#N)ncc2F)CC1	3.38	< 5.29	
N#Cc1ncc(F)c(N(Cc2ccc3c(c2)OCO3)C2CCCCC2)n1			6.70
N#Cc1ncc(F)c(N(CCc2ccccn2)Cc2ccc3c(c2)OCO3)n1	3.39	5.41	
N#Cc1ncc(F)c(N(Cc2ccc3c(c2)OCO3)c2ccccc2)n1	3.44	5.74	
N#Cc1ncc(F)c(N(Cc2ccc3c(c2)OCO3)[C@H]2CC[C@H](C(F)(F)F)CC2)n1		< 5.29	
CSc1cccc(N(Cc2ccc3c(c2)OCO3)c2nc(C#N)ncc2F)c1		5.29	
CC(C)[C@H]1CC[C@@H](N(Cc2ccc3c(c2)OCO3)c2nc(C#N)ncc2F)CC1	2.74	5.52	
N#Cc1ncc(F)c(N(Cc2ccc3c(c2)OCO3)c2cccc(OCc3ccccc3)c2)n1		< 5.29	
N#Cc1ncc(F)c(N(Cc2ccc3c(c2)OCO3)c2ccc(OCC3CC3)cc2)n1		< 5.29	
N#Cc1ncc(F)c(N(Cc2ccccc2)Cc2ccc3c(c2)OCO3)n1		< 5.29	
CNCCc1cccc(N(Cc2ccc3c(c2)OCO3)c2nc(C#N)ncc2F)c1		< 5.29	
N#Cc1nc(N2CCOCC2)nc(N(Cc2ccc(Cl)cc2)C2CCCCC2)n1			7.89
N#Cc1ncc(F)c(N(Cc2ccc(Cl)cc2)Cc2ccc3c(c2)OCO3)n1		< 5.29	
N#Cc1ncc(F)c(N(Cc2ccc3c(c2)OCO3)[C@H]2CC[C@@H](C(F)(F)F)CC2)n1		5.46	

Results, then the molecule that gave them:

logD [1]	pKi [2]	pKi [3]	SMILES
	7.52		COc1cccc(CCCN(Cc2ccc3c(c2)OCO3)c2nc(C#N)ncc2F)c1
	7.92		N#Cc1ncc(F)c(N(Cc2ccc3c(c2)OCO3)CC2CCCC2)n1
	6.91		N#Cc1ncc(F)c(N(CCOc2ccc3ccccc3c2)Cc2ccc3c(c2)OCO3)n1
	6.66		N#Cc1ncc(F)c(N(CCc2ccccc2)Cc2ccc3c(c2)OCO3)n1
2.32	5.84		Cc1cc(OCCN(Cc2ccc3c(c2)OCO3)c2nc(C#N)ncc2F)cc(C)c1Cl
3.02	7.11		N#Cc1ncc(F)c(N(Cc2ccc3c(c2)OCO3)CC2CC2)n1
2.96	5.76		Cc1nc2n(c(=O)c1CCN(Cc1ccc3c(c1)OCO3)c1nc(C#N)ncc1F)CCCC2
3.49	6.39		Cc1nsc(N2CCC(N(Cc3ccc4c(c3)OCO4)c3nc(C#N)ncc3F)CC2)n1
	6.55		N#Cc1ncc(F)c(N(CCc2ccc(F)cc2)Cc2ccc3c(c2)OCO3)n1
	7.04		N#Cc1ncc(F)c(N(CCCc2noc(-c3ccccc3)n2)Cc2ccc3c(c2)OCO3)n1
	6.78		N#Cc1ncc(F)c(N(CCOc2ccc(Cl)cc2)Cc2ccc3c(c2)OCO3)n1
3.49	6.02		N#Cc1ncc(F)c(N(Cc2ccc3c(c2)OCO3)c2ccc(F)cc2)n1
2.12	6.52		N#Cc1cccc(CCN(Cc2ccc3c(c2)OCO3)c2nc(C#N)ncc2F)c1
3.15	6.30		N#Cc1ncc(F)c(N(CCc2ccncc2)Cc2ccc3c(c2)OCO3)n1
	6.00		CC(C)=CCN(Cc1ccc2c(c1)OCO2)c1nc(C#N)ncc1F
	7.11		N#Cc1ncc(F)c(N(CCOc2ccccc2)Cc2ccc3c(c2)OCO3)n1
	5.99		N#Cc1ncc(F)c(N(Cc2ccc3c(c2)OCO3)c2ccc(Oc3cccnc3)cc2)n1
3.61	6.29		N#Cc1ncc(F)c(N(Cc2ccc3c(c2)OCO3)C2CCSCC2)n1
	6.17		N#Cc1ncc(F)c(N(CCc2ccsc2)Cc2ccc3c(c2)OCO3)n1
	7.57		N#Cc1ncc(F)c(N(CCCc2ccc(Cl)cc2)Cc2ccc3c(c2)OCO3)n1
	6.45		N#Cc1ncc(F)c(N(CCc2cccc(Br)c2)Cc2ccc3c(c2)OCO3)n1
3.16	7.60		N#Cc1ncc(F)c(N(CCC(F)(F)F)Cc2ccc3c(c2)OCO3)n1
